Measurements: PMC4911243 (Cancer research, 2016)

Columns and labels:
[1] = biological target: Notch ternary complex (CSL, Notch1, Maml1 on DNA) (Homo sapiens, UniProt P46531); assay: in vitro Notch ternary complex; type: biochemical; details: for IC50: in vitro NTC assay, dose-response
Notch1 (NICD) = Notch1 (NICD) (Homo sapiens, UniProt P46531); assay: Surface plasmon resonance, binding to NICD; details: for mode of binding to Notch1: SPR sensorgrams, dissociation to baseline; for Kd: SPR, equilibrium approach, 1:1 binding model, wild type NICD
Notch1 (NICD), sequence (P46531 1754-2555 limits assumed): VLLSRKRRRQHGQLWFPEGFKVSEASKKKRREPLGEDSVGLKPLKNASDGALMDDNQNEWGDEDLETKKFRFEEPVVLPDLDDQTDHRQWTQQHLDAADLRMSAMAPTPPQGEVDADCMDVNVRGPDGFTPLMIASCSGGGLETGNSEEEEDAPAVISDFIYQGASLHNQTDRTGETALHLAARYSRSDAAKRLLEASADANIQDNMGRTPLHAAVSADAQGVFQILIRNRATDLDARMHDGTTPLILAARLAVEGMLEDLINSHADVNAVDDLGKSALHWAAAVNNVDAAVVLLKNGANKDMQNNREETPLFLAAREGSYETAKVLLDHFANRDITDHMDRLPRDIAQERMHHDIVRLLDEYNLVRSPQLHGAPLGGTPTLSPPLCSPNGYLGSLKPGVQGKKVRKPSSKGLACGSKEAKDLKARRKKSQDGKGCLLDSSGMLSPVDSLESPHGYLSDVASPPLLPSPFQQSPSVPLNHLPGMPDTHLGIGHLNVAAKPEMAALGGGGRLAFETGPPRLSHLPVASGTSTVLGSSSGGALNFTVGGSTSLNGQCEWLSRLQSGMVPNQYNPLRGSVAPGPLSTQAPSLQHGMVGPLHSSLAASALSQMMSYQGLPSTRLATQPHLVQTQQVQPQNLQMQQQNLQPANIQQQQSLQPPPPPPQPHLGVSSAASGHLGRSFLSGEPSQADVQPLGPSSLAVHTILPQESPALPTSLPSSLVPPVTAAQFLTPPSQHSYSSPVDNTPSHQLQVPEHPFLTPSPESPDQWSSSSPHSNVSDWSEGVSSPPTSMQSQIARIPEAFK
Procedure, shortened: (§1)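 NICD (wild type or point mutant) was amine-coupled to a CM5 chip. Runs were on a Biacore T200 at 25 °C in 10 mM PBS pH 7.5 with 5% DMSO as running buffer. Signals were corrected against a DMSO control. Dissociation was followed under buffer flow. KD came from equilibrium response (Req) versus test compound concentration, fitted to a 1:1 binding model.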

NICD R2061A = NICD R2061A (Homo sapiens, UniProt P46531, R2060A); assay: Surface plasmon resonance, binding to mutated NICD; details: SPR
NICD R2061A, sequence (P46531 1754-2555 R2060A): as the sequence (P46531 1754-2555 limits assumed) above, with R307A counted along it
Procedure, shortened: as §1

NICD R2071A = NICD R2071A (Homo sapiens, UniProt P46531, R2070A); assay: Surface plasmon resonance, binding to mutated NICD; details: SPR
NICD R2071A, sequence (P46531 1754-2555 R2070A): as the sequence (P46531 1754-2555 limits assumed) above, with R317A counted along it
Procedure, shortened: as §1

NICD R2096A = NICD R2096A (Homo sapiens, UniProt P46531, R2095A); assay: Surface plasmon resonance, binding to mutated NICD; details: SPR, R2096 substituted by alanine
NICD R2096A, sequence (P46531 1754-2555 R2095A): as the sequence (P46531 1754-2555 limits assumed) above, with R342A counted along it
Procedure, shortened: as §1

NICD R2105A = NICD R2105A (Homo sapiens, UniProt P46531, R2104A); assay: Surface plasmon resonance, binding to mutated NICD; details: SPR, R2105 substituted by alanine
NICD R2105A, sequence (P46531 1754-2555 R2104A): as the sequence (P46531 1754-2555 limits assumed) above, with R351A counted along it
Procedure, shortened: as §1

[2] = system: Notch-independent cell lines (refractory to DAPT); assay: Colony formation assay, Notch-independent cell lines; type: cell-based, human; details: cells refractory to DAPT
[3] = system: HES1 promoter occupancy in OE33 and 786-0 cells; assay: ChIP assay on the HES1 promoter; type: cell-based, human; details: DAPT 15 μM, IMR-1 25 μM
Procedure, shortened: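 OE33 and 786-0 cells were exposed to DAPT, test compound or DMSO vehicle. Chromatin immunoprecipitation used the indicated antibodies against NTC components, and HES1 promoter occupancy was assessed.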

[4] = system: Notch target genes (Hes-1, Hey-L) in OE33 and 786-0 cells; assay: RT-qPCR analysis of Notch target genes; type: cell-based, human
Procedure, shortened: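 OE33 and 786-0 cells were treated, then Hes-1 and Hey-L were measured by reverse transcription and TaqMan qPCR. Values were normalized to TBP and HPRT and expressed relative to vehicle (DMSO) control set to 1.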

[5] = system: NICD in OE33 and 786-0 cells; assay: Western analysis of NICD levels; type: cell-based, human; details: Western analysis of lysates from ChIP assay cells
Procedure, shortened: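 Lysates came from the same treated OE33 and 786-0 cells used for ChIP (DAPT 15 μM, test compound 25 μM, or DMSO). Western blots were probed with anti-Notch1, anti-cleaved Notch1 (Val1744) and anti-GAPDH antibodies.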

[6] = system: OE19 human esophageal adenocarcinoma cells; assay: OE19 xenograft model in nude mouse; type: in vivo; details: 15 mg/kg
Procedure, shortened: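 Nude mice received 5 × 10^6 OE19 cells in the flank, and tumors developed over 4 weeks. Mice were treated with test compound at 15 mg/kg or DMSO control. Tumor establishment and body weight were monitored through treatment.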

[7] = system: patient-derived esophageal adenocarcinoma xenograft (EAC29 and EAC47); assay: Patient-derived esophageal adenocarcinoma xenograft; type: in vivo
Procedure, shortened: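 Patient-derived esophageal adenocarcinoma tumors were grown in NSG mice to 200 mm3 before treatment began. Mice then received daily i.p. doses of test compound (15 mg/kg), comparator inhibitor (20 mg/kg) or DMSO vehicle. After 24 days, tumors were harvested. Notch target gene transcription was measured by RT-qPCR (TaqMan) and normalized to TBP and HPRT.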

[8] = Plasma pharmacokinetic profile in mice; type: in vivo, male C57 BL/6 mice; details: for signal in plasma: after IMR-1 i.v. 2 mg/kg and i.p. 100 mg/kg, any time point
Procedure, shortened: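 Male C57BL/6 mice received a single test compound dose, either 2 mg/kg i.v. or 100 mg/kg i.p. Plasma was analysed by mass spectrometry (m/z) for parent and acid metabolite. Metabolite PK parameters (Tmax, T1/2, CL, Vss) were calculated on the parent dose. Clearance was referenced to 90 mL/min/kg liver blood flow, and Vss to 0.7 L/kg total body water.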

D. rerio (zebrafish) = assay: Somite formation in zebrafish embryos; type: in vivo; details: embryos soaked in 40 μM IMR-1
Procedure, shortened: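 Zebrafish embryos were exposed to test compound at 8 hpf and examined at 13 hpf in coronal view for somites. Controls were untreated, DMSO vehicle, and 100 pg human Notch1 intracellular domain mRNA-injected embryos. The percentage of embryos with somites was scored and compared by Fisher's exact test.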

[9] = IMR-1A after IMR-1 i.p. 100 mg/kg, mice plasma

Notch ternary complex (CSL, Notch1, Maml1 on DNA), sequence (P46531 1754-2555 limits assumed): as the sequence (P46531 1754-2555 limits assumed) above
Notch ternary complex (CSL, Notch1, Maml1 on DNA), sequence (Q06330 whole entry partner): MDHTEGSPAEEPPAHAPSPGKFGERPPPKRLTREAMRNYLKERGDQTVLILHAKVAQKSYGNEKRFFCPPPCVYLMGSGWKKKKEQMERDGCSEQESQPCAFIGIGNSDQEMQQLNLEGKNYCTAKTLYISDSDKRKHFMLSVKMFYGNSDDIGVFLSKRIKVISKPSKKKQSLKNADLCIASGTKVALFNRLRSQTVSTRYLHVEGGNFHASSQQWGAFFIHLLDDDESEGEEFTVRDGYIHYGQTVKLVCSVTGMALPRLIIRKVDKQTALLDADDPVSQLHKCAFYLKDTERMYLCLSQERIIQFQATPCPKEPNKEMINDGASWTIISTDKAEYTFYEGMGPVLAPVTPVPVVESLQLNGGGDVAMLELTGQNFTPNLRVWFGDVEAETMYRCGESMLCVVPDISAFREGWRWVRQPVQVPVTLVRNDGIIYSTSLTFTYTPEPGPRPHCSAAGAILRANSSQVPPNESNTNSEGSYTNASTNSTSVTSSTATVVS

IMR-1
IC50 [1]: 26 µM | mode of binding to Notch1 (Notch1 (NICD)): non-covalent, reversible binding | Kd (Notch1 (NICD)): 11 ± 3 µM | Kd (NICD R2061A; NICD R2061A): 35.6 µM | decrease in affinity relative to wild type NICD (NICD R2061A; R2061 replaced with alanine): approximately 5 fold | Kd (NICD R2071A; NICD R2071A): 38.7 µM | decrease in affinity relative to wild type NICD (NICD R2071A; R2071 replaced with alanine): approximately 5 fold | effect of mutation on affinity (NICD R2096A): No effect | effect of mutation on affinity (NICD R2105A): No effect | colony formation [2]: equally resistant | occupancy of Maml1 on the HES1 promoter [3]: decreased the occupancy | occupancy of Notch1 on the HES1 promoter [3]: did not affect the occupancy | Notch target gene transcription ([4]; Hes-1, Hey-L, OE33 and 786-0): dose-dependent decrease | transcription of the housekeeping gene HPRT ([4]; treated cells): unaltered | levels of NICD in cells [5]: does not change | adverse effects [6]: no observable adverse effects | tumor establishment ([6]; nude mouse, OE19 cells, 4 weeks): readily blocks tumor establishment | body weight ([6]; throughout the treatment course): remained constant | expression level of Notch target genes (Hes1, HeyL, Notch3) in excised tumors ([7]; after 24 days of treatment, both PDX models): dramatically reduced | weight loss or visible signs of adverse effects ([7]; daily i.p. 15 mg/kg): without any significant weight loss or other visible signs of adverse effects | PDX tumor growth ([7]; daily i.p., IMR-1 15 mg/kg or DAPT 20 mg/kg, 24 days, vs DMSO): significantly abrogated growth | general toxicity upon in vivo treatment ([7]; in vivo treatment, summary statement): no general toxicity was observed | signal in plasma [8]: no signal was detected | clinical signs ([8]; single i.v. 2 mg/kg and i.p. 100 mg/kg, through last sample withdrawal): did not induce any clinical signs | embryos with disruption of somite formation (D. rerio (zebrafish)): 69.7%

COc1cc(/C=C2/SC(=S)NC2=O)ccc1OCC(=O)O [IMR-1A]
increase in potency with respect to IMR-1 ([1]; in vitro NTC assay IC50): 50 fold | IC50 [1]: 0.5 µM | mode of binding to Notch1 (Notch1 (NICD)): non-covalent, reversible binding | Kd (Notch1 (NICD)): 2.9 ± 0.6 µM | T1/2 [8, 9]: 6.16 h | Tmax [8, 9]: 0.50 h | Vss relative to normal volume of total body water (0.7 L/kg) ([8]; IMR-1A after IMR-1 i.v. 2 mg/kg): ~ 4 fold | T1/2 ([8]; IMR-1A after IMR-1 i.v. 2 mg/kg, mice plasma): 2.22 h | CL ([8]; IMR-1A after IMR-1 i.v. 2 mg/kg, mice plasma, 2 mg/kg): 7 mL/min/kg | time up to which plasma concentrations were quantifiable ([8]; after IMR-1 i.p. 100 mg/kg): up to 24 h | signal in plasma [8]: present

C[C@H](NC(=O)Cc1cc(F)cc(F)c1)C(=O)N[C@H](C(=O)OC(C)(C)C)c1ccccc1 [DAPT, reference compound]
colony formation [2]: refractory | occupancy of Maml1 on the HES1 promoter [3]: decreased the occupancy | occupancy of Notch1 on the HES1 promoter [3]: decreased the occupancy
